Measurements: PubChem BioAssay
Activity calls are given as the source filed them.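 How the source made its calls, unless noted: active means viability at or below 10% of carrier control in both of two separate runs; inconclusive means viability at or below 10% in only one of the two runs; inactive means the rest.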 Peptide text beside a SMILES is read from it. * marks the point of attachment. Boc = CC(C)(C)OC(=O)*

Assays:
[1] = reduced viability of SK-BR-3 breast cancer cells – cell-based, 24 h, human, pilot screen (AID 572); settings: SK-BR-3 viability, CellTiter-Glo luminescence, at 10 µM, stronger effect = lower value;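 further: compound exposure lasted between 18 and 24 h rather than exactly 24 h; 100% = carrier-treated control wells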
[2] = HUVEC growth inhibition – cell-based, human, primary screen (AID 575;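 active means viability at or below 30% in both replicate assays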;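 further: 100% = median of untreated cell wells with 0.1% DMSO on each plate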); settings: HUVEC proliferation, CellTiter-Glo luminescence, 72 h; at 10 µM; stronger effect = lower value
How it was run: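 Assay system: Primary human umbilical vein endothelial cells | Quantity: 1250 cells per well | Medium: Supplemented EBM, 2% fetal bovine serum | Detection: CellTiter-Glo luminescence measuring cellular ATP | Read-out: % viability vs DMSO wells | Plate: Collagen-coated 384-well format | Times: 72 h exposure, 37 °C, 5% CO2, 30 min RT equilibration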

[3] = H69AR cell proliferation blockers – human, duplicate replicates, primary screen (AID 580;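 active means viability at or under a set limit in both replicates, limit being median viability minus 3 SD, cut at about 48% in these data, passing the limit was not always enough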;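 further: 100% = mean luminescence of untreated wells and 0% = no signal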); settings: H69AR lung tumor cells viability, ATP luminescence, 72 h; at 10 µM; stronger effect = lower value
[4] = MRP1 drug-resistance reversers in H69AR cells – cell-based, doxorubicin co-treatment, pilot screen (AID 601;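 active means viability loss from added drug above about 55%, and viability with drug at most 40%, in both replicates, limit read from the data, passing the limit was not always enough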); settings: CellTiter-Glo, 72 h, at 10 µM; for differential viability (reversal): stronger effect = higher value
[5] = yeast transport mutant growth inhibition pilot in 384-well plates, post-Golgi transport modulator project (AID 636; in the data active means inhibition above about 31%); settings: absorbance 615 nm, about 18 h, stronger effect = higher value
[6] = growth suppression of yeast trafficking mutant, preliminary HTS, modulators of trafficking downstream of Golgi apparatus project, 1536-format plate, OD 615 nm (AID 637; in the data active means inhibition above about 30%); settings: yeast transport mutant growth, absorbance 615 nm, 18 h; stronger effect = higher value
[7] = H69AR cells + 2 uM doxorubicin, measured here: viability with 2 uM doxorubicin, stronger effect = lower value
[8] = H69AR cells, compound alone cytotoxicity

Structure (SMILES)	viability [1]	viability [2]	viability [3]	differential viability (reversal) ([4]; H69AR cells + 2 uM doxorubicin)	viability [4, 7] [%]	viability [4, 8] [%]	inhibition [5]	inhibition [6]
Cc1nnc(SCc2cccc(Oc3ccccc3)c2)n1N	74% (inactive)	89.3% (inactive)	99.6% (inactive)	5.25% (inactive)	94.4	99.6	-5.89% (inactive)	6.18% (inactive)
Cc1cc(=O)[nH]c(SCc2nc3ncccn3c2Br)n1	108% (inactive)	78.4% (inactive)	88.9% (inactive)	-2.9% (inactive)	91.8	88.9	-4.81% (inactive)	-3.44% (inactive)
C=CCN(CC=C)C(=O)c1ccncc1	115% (inactive)	92.8% (inactive)	102% (inactive)	-2.84% (inactive)	104	102	0.68% (inactive)	-4.84% (inactive)
CCN(CC)c1ccc(C(=O)n2cnc3ccccc32)cc1	111% (inactive)	61.5% (inactive)	15.1% (active)	-53.7% (inactive)	68.8	15.1	-3.33% (inactive)	-2% (inactive)
COC(=O)c1ccc2c(=O)n(CC3CCCO3)c(=S)[nH]c2c1 (stereo unspecified)	84% (inactive)	106% (inactive)	86.2% (inactive)	2.35% (inactive)	83.9	86.2	-8.36% (inactive)	4.19% (inactive)
O=C(Cn1cnc2c(cnn2-c2ccc(F)cc2)c1=O)N1CCN(c2ccccc2)CC1	97% (inactive)	94% (inactive)	70.3% (inactive)	4.54% (inactive)	65.8	70.3	0.39% (inactive)	-5.57% (inactive)
CC1=NS(=O)(=O)c2cc(Cl)ccc2N1	119% (inactive)	89.4% (inactive)	94.4% (inactive)	7.28% (inactive)	87.1	94.4	-1.17% (inactive)	4.67% (inactive)
Cc1nc(NC(=O)c2csc3ccccc23)sc1C	100% (inactive)	83% (inactive)	78.2% (inactive)	-3.3% (inactive)	81.5	78.2	3.84% (inactive)	-2.74% (inactive)
CC1(C)S[C@@H]2[C@H](NC(=O)[C@H](N)c3ccccc3)C(=O)N2[C@H]1C(=O)O	103% (inactive)	93.8% (inactive)	107% (inactive)	15.6% (inactive)	91.4	107	-5.32% (inactive)	3.33% (inactive)
O=C(CCN1C(=O)c2ccccc2C1=O)N1CCN(C(=O)c2ccccc2)CC1	106% (inactive)	108% (inactive)	101% (inactive)	8.3% (inactive)	92.3	101	-3.25% (inactive)	4.59% (inactive)
CN=c1sc2ccccc2n1CC(O)COCc1ccco1 (stereo unspecified)	107% (inactive)	86.6% (inactive)	98.4% (inactive)	10.8% (inactive)	87.5	98.4	-8.49% (inactive)	1.94% (inactive)
Cc1ccc(S(=O)(=O)N2CCN(C(=O)N3CCOCC3)C2c2ccc(N(C)C)cc2)cc1 (stereo unspecified)	106% (inactive)	96.3% (inactive)	110% (inactive)	5.79% (inactive)	105	110	-6.03% (inactive)	9.64% (inactive)
NC(=O)c1c(NC(=O)Cc2cccs2)sc2c1CCC2	103% (inactive)	97.3% (inactive)	94.3% (inactive)	3.05% (inactive)	91.3	94.3	-0.27% (inactive)	-6.94% (inactive)
CCC1CCCCN1C(=O)CSc1nnc(-c2ccco2)o1 (stereo unspecified)	126% (inactive)	94.4% (inactive)	85.7% (inactive)	3.32% (inactive)	82.3	85.7	-1.78% (inactive)	-6.45% (inactive)
CC1(C)CN=C(N2CCN(c3ncnc4sc5c(c34)CCCC5)CC2)S1	72% (inactive)	54.2% (inactive)	77.3% (inactive)	-8.36% (inactive)	85.6	77.3	-1.15% (inactive)	0.83% (inactive)
CCOc1cc(C2Nc3ccccc3C(=O)N2c2ccccc2OC)ccc1O (stereo unspecified)	98% (inactive)	105% (inactive)	95% (inactive)	0.125% (inactive)	94.9	95	-4.59% (inactive)	28.4% (inactive)
COc1ccc2cc3cc(C(=O)NCC4CCCO4)oc3nc2c1 (stereo unspecified)	128% (inactive)	84.8% (inactive)	88.1% (inactive)	4.77% (inactive)	83.4	88.1	1.69% (inactive)	3.44% (inactive)
CCOC(=O)C1CCCN(C(=O)c2sc3nc(-c4ccccc4)cn3c2C)C1 (stereo unspecified)	112% (inactive)	89.3% (inactive)	84.9% (inactive)	1.98% (inactive)	82.9	84.9	-1.3% (inactive)	15.9% (inactive)
CC(=O)SCC(=O)N=c1sc2cc(F)ccc2n1C	90.5% (inactive)	75.5% (inactive)	93.4% (inactive)	-2.64% (inactive)	96.1	93.4	-5.26% (inactive)	7.78% (inactive)

Structure (SMILES)	viability [1]	viability [2]	viability [3]	differential viability (reversal) ([4]; H69AR cells + 2 uM doxorubicin)	viability [4, 7] [%]	viability [4, 8] [%]	inhibition [5]	inhibition [6]
CN(C)CCCOC(=O)CCc1ccccc1	95% (inactive)	126% (inactive)	96.3% (inactive)	2.46% (inactive)	93.9	96.3	-4.73% (inactive)	-7.09% (inactive)
COCCNC(=O)CN1CCC(NC(=O)Nc2ccc(C(F)(F)F)cc2)CC1	92% (inactive)	96.5% (inactive)	102% (inactive)	8.66% (inactive)	93.5	102	-5.54% (inactive)	0.55% (inactive)
CCCC1Cc2c(sc3ncnc(N)c23)CO1 (stereo unspecified)	111% (inactive)	94.5% (inactive)	90.9% (inactive)	-10.3% (inactive)	101	90.9	-0.14% (inactive)	-0.73% (inactive)
Cc1ccn2cc(CCNC(=O)CC(C)(C)C)nc2c1	89% (inactive)	113% (inactive)	97.9% (inactive)	9.27% (inactive)	88.6	97.9	-4.19% (inactive)	-2.36% (inactive)
Cc1cccc(NC(=O)c2cc(NC(=O)c3ccco3)ccc2Cl)n1	101% (inactive)	77.2% (inactive)	95.4% (inactive)	0.16% (inactive)	95.3	95.4	-1.56% (inactive)	7.21% (inactive)
COc1cc2c(=O)nc3n(c2cc1OC)C(c1ccccc1)N=C(N)N3 (stereo unspecified)	69% (inactive)	109% (inactive)	97.1% (inactive)	-2.35% (inactive)	99.4	97.1	-2.84% (inactive)	20.2% (inactive)
CN(C(=O)c1ccccn1)c1nnc(-c2cccnc2)s1	97% (inactive)	90.6% (inactive)	111% (inactive)	17.8% (inactive)	93.5	111	-5.07% (inactive)	-2.26% (inactive)
Cc1ccc(F)cc1NC(=O)C1CCCN(c2ncccn2)C1 (stereo unspecified)	100% (inactive)	104% (inactive)	88.7% (inactive)	-1.88% (inactive)	90.6	88.7	-6.8% (inactive)	-2.91% (inactive)
CCCN1Cc2cccc(C(=O)NC3CCCC3)c2C1=O	111% (inactive)	91.5% (inactive)	87.9% (inactive)	5.09% (inactive)	82.8	87.9	-7.47% (inactive)	6.36% (inactive)
CC(=O)c1c(C)[nH]c(C(=O)Nc2c(C)n(C)n(-c3ccccc3)c2=O)c1C	82% (inactive)	101% (inactive)	90.2% (inactive)	7.98% (inactive)	82.2	90.2	-8.63% (inactive)	0% (inactive)
O=C(NCc1ccco1)c1cc2cc3ccc(Cl)cc3nc2o1	90% (inactive)	21.4% (active)	2.59% (active)	-0.39% (inactive)	2.98	2.59	-0.65% (inactive)	0% (inactive)
C/C=C(\CS(=O)(=O)c1ccccc1)S(=O)(=O)c1ccccc1	110% (inactive)	85.1% (inactive)	6.84% (active)	-0.38% (inactive)	7.22	6.84	-0.91% (inactive)	-4.26% (inactive)
CCCN(CC1CC1)C(=O)Nc1ccccc1C	94% (inactive)	101% (inactive)	104% (inactive)	12.2% (inactive)	92.2	104	-1.04% (inactive)	-12.9% (inactive)
Cn1c(C(=O)OC(C(=O)NC2CCCC2)c2cccnc2)cc2sccc21 (stereo unspecified)	74% (inactive)	110% (inactive)	89.1% (inactive)	-3.48% (inactive)	92.6	89.1	-4.38% (inactive)	2.91% (inactive)
CSCCC(NC(=O)OC(C)(C)C)C(=O)NC(CC(C)C)C(N)=O (stereo not drawn) (Boc-Met-Leu-NH2; configuration not given here)	91% (inactive)	97.7% (inactive)	92% (inactive)	1.58% (inactive)	90.4	92	0.39% (inactive)	0.16% (inactive)
CC(C)(C)NCC(O)c1cc(O)cc(O)c1 (stereo unspecified)	127% (inactive)	109% (inactive)	98.9% (inactive)	7.49% (inactive)	91.4	98.9	-2.73% (inactive)	2.5% (inactive)
Cc1ccc(N(C(C)C(=O)Nc2ccc(S(=O)(=O)N3CCOCC3)cc2)S(C)(=O)=O)cc1 (stereo unspecified)	87% (inactive)	106% (inactive)	99.8% (inactive)	-6.04% (inactive)	106	99.8	-6.3% (inactive)	-7.9% (inactive)
CSc1c(CC(=O)NCCO)n(C)c2ccccc12	108% (inactive)	111% (inactive)	102% (inactive)	9.3% (inactive)	93.1	102	-4.13% (inactive)	0.91% (inactive)
